Calls of active or inactive are those of the source. The calls are words filed in the database; no cut-off is given here.
Key:
[1] = tested on: BV-2; experiment: Antiinflammatory activity in mouse BV2 cells assessed as downregulation of LPS-induced IL-1beta level at 3 uM by Western blot method; format: functional, cell-based
[2] = tested on: BV-2; experiment: Antiinflammatory activity in mouse BV2 cells assessed as downregulation of LPS-induced IL-6 mRNA expression at 3 uM by qRT-PCR method; format: functional, cell-based
Outline: (§1)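 BV-2 mouse microglia (DMEM, 10% heat-inactivated FBS, 2 mM glutamine) in six-well plates at 1.0 × 10^5 cells/well, given LPS with or without compound at 37 °C. RNA extracted. IL-1β and IL-6 mRNA measured by SYBR Green real-time PCR on cDNA from 50 ng DNase-treated RNA. ANOVA with Tukey–Kramer, n = 4.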

[3] = Cytotoxicity against human SK-N-BE(2)C cells up to 30 uM; format: toxicity, cell-based
[4] = tested on: SH-SY5Y; experiment: Neuroprotective activity against 6-OHDA-induced cell death in human SH-SY5Y cells assessed as decrease in release of mitochondrial cytochrome c into cytosolic fraction at 6 uM by Western blot method; format: functional, cell-based
Outline: (§2)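 SH-SY5Y cells exposed to 6-OHDA in serum-free N-2 medium ± compound at 6 µM. Lysates in Triton/Tris/NaCl/PMSF, SDS-PAGE, PVDF blot, HRP secondary, ECL detection of cleaved caspase-3 and cytosolic cytochrome c. Actin and SOD-1 used as loading controls.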

[5] = biological target: Nuclear receptor subfamily 4 group A member 2 (Mus musculus) (UniProt Q06219); experiment: Activation of mouse Nurr1 transfected in human SK-N-BE(2)C cells by luciferase reporter gene assay; format: cell-based
Nuclear receptor subfamily 4 group A member 2 (Mus musculus), sequence (Q06219 whole entry, the tested form may be a part): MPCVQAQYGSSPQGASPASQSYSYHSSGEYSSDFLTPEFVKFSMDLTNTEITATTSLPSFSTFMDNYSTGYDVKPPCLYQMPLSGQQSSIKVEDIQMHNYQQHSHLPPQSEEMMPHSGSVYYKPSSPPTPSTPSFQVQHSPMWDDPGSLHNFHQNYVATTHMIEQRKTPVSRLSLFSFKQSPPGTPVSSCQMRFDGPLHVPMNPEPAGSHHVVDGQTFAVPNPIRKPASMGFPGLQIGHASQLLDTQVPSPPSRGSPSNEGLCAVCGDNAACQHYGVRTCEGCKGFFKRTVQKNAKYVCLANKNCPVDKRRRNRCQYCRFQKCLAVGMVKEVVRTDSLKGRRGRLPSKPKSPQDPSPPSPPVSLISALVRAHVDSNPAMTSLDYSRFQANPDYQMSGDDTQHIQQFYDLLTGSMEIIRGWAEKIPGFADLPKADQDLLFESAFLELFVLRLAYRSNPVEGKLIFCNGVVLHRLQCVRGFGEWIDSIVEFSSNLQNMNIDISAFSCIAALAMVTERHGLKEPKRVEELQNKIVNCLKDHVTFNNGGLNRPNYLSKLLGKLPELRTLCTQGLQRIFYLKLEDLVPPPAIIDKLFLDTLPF
Outline: (§3)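 SK-N-BE(2)C neuroblastoma cells plated 1.5 × 10^5/well a day before, transfected with pTH2600LUC (2.6 kb rat TH promoter), pCMV Nurr1-myc, pZeoSV-Nurr1(LBD), p8xGAL-Luc and pRSV-β-gal control (0.5 µg DNA/well total). Test agent added 6 h post-transfection in DMEM with 1% charcoal-stripped serum, incubated overnight. Firefly luciferase read, normalized to β-galactosidase.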

[6] = tested on: BV-2; experiment: Antiinflammatory activity in mouse BV2 cells assessed as downregulation of LPS-induced IL-1beta mRNA expression at 3 uM by qRT-PCR method; format: functional, cell-based; outline: as §1
[7] = tested on: SH-SY5Y; experiment: Neuroprotective activity against 6-OHDA-induced cell death in human SH-SY5Y cells assessed as decrease in cleaved caspase-3 level at 6 uM by Western blot method; format: functional, cell-based; outline: as §2
[8] = tested on: BV-2; experiment: Antiinflammatory activity in mouse BV2 cells assessed as downregulation of LPS-induced IL-6 level at 3 uM by Western blot method; format: functional, cell-based
[9] = biological target: Nuclear receptor subfamily 4 group A member 2 (Mus musculus) (UniProt Q06219); experiment: Activation of mouse Nurr1 transfected in human SK-N-BE(2)C cells at 0.3 uM by luciferase reporter gene assay relative to control; format: cell-based; outline: as §3
[10] = tested on: SH-SY5Y; experiment: Neuroprotective activity against 6-OHDA-induced cell death in human SH-SY5Y cells assessed as increase in cell viability at 6.25 uM by MTT reduction assay; format: functional, cell-based
Outline: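 SH-SY5Y cells grown 2 days on poly-D-lysine in DMEM with 10% horse serum and 5% FBS, then switched to serum-free N-2 medium containing 6-OHDA ± compound. Viability by MTT (1 mg/mL final, 1 h), formazan solubilized 24 h in Triton/HCl/isopropanol, absorbance 570 nm. ANOVA with Tukey–Kramer, n = 4.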

[11] = Cytotoxicity against human SH-SY5Y cells assessed as decrease in cell viability at higher concentrations by MTT reduction assay; format: toxicity, cell-based
[12] = tested on: Rattus norvegicus; experiment: Antiinflammatory activity in 6-OHDA-lesioned Sprague-Dawley rat model of parkinson disease assessed as decrease in Iba-1 positive cell levels in striatum at 0.5 mg/kg/day, ip administered for 2 weeks measured on day 43 post 6-OHDA lesion induction by immunohistochemical analysis relative to vehicle-treated control; format: functional, organism-based
Outline: (§4)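 Same unilateral striatal 6-OHDA rat model with 2-week daily ip dosing (vehicle 0.25% ethanol). Perfused with 4% PFA on day 43. 40 µm coronal sections stained by DAB for TH (SNc, AP −4.8 to −5.5) or Iba-1 (striatum, AP +1.0 to +0.6). Cells counted in three sections per animal. TH expressed as % of contralateral side. Student's t-test, n = 10–14.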

[13] = tested on: Rattus norvegicus; experiment: Neuroprotective activity in 6-OHDA-lesioned Sprague-Dawley rat model of parkinson disease assessed as decrease in loss of tyrosine hydroxylase-positive immunoreactive neuronal cell levels in ipsilateral side of substantia nigra pars compacta by measuring cell levels in intact contralateral side at 0.5 mg/kg/day, ip administered for 2 weeks measured on day 43 post 6-OHDA lesion induction by immunohistochemical analysis (reference value: 24.62 +/- 3.48%); format: functional; design: scale not given: the % may be the effect or the level left; outline: as §4
[14] = tested on: Rattus norvegicus; experiment: Neuroprotective activity in 6-OHDA-lesioned Sprague-Dawley rat model of parkinson disease assessed as decrease in d-amphetamine-induced ipsilateral rotations at 0.5 mg/kg/day, ip administered for 2 weeks measured on day 14 and 42 post 6-OHDA lesion induction relative to vehicle-treated control; format: functional, organism-based
Outline: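 Sprague-Dawley rats (140–160 g), desipramine 25 mg/kg ip 30 min before surgery, under Zoletil anesthesia. 6-OHDA 8 µL of 2.5 µg/µL injected into left striatum. Compound in saline with 0.25% ethanol or vehicle given ip daily for 2 weeks (n = 10 vs 14). d-Amphetamine 5 mg/kg. Ipsilateral turns counted for 30 min starting 30 min after dosing, at weeks 2 and 6. Student's t-test.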

Compound	Activity [1]	Activity [2]	Activity [3]	Activity [4]	Activity [5]	Activity [6]	Activity [7]	Activity [8]	fold change (FC) [9]	Activity [10]	Activity [11]	Activity [12]	Activity [13] [%]	Activity [14]
C=C(C)[C@]12C[C@@H](C)[C@@]34OC(c5ccccc5)(O[C@@H]1[C@@H]3[C@@H]1O[C@]1(CO)[C@@H](O)[C@@]1(O)[C@H]4C[C@H](C)[C@@H]1OC(=O)c1ccccc1)O2	Active	Active	Non-Toxic	Active	Dose-dependent effect	Active	Active	Active	3	Active	Toxic	–	–	–
C=C(C)[C@@]12OC3(/C=C/C=C/CCCCC)O[C@@H]1[C@@H]1[C@@H]4O[C@]4(CO)[C@@H](O)[C@]4(O)C(=O)C(C)=C[C@H]4[C@@]1(O3)[C@H](C)[C@H]2OC(=O)c1ccccc1	Active	Active	Non-Toxic	Active	Dose-dependent effect	Active	Active	Active	3.5	Active	Toxic	Active	40.28	Active
